Where “and” joins values, the source holds several entries; their conditions need not be identical. Equal values may be shown once.
Test system: HEK-293T
Assay: Multiplex assay against HEK293T
Assay type: toxicity, cell-based
Conditions: human
Outline: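 Hoechst33342, BioTracker Green Microtubule Cytoskeleton Dye, MitoTracker Red and Annexin V Alexa Fluor 680 were added to live cells at seeding, and imaging on a CQ1 microscope at 37°C and 5% CO2 followed compound addition. Gating by CellPathfinder machine learning separated cells into Hoechst high-intensity objects or normal cells, then normal cells into healthy, pyknosed or fragmented nuclei, then pyknosed cells into mitotic or apoptotic. Per cents of healthy-nucleus cells are reported for the tubulin, mitochondrial-mass and membrane-permeability phenotypes.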

[1] = 12 h, 10 µM, compound concentration 10 uM, replicate 1
[2] = 12 h, 10 µM, compound concentration 10 uM, replicate 2
[3] = 24 h, 10 µM, compound concentration 10 uM, replicate 1
[4] = 24 h, 10 µM, compound concentration 10 uM, replicate 2
[5] = 48 h, 10 µM, compound concentration 10 uM, replicate 1
[6] = 48 h, 10 µM, compound concentration 10 uM, replicate 2
[7] = 12 h, 1 µM, compound concentration 1 uM, replicate 1
[8] = 12 h, 1 µM, compound concentration 1 uM, replicate 2
[9] = 24 h, 1 µM, compound concentration 1 uM, replicate 1
[10] = 24 h, 1 µM, compound concentration 1 uM, replicate 2
[11] = 48 h, 1 µM, compound concentration 1 uM, replicate 1
[12] = 48 h, 1 µM, compound concentration 1 uM, replicate 2

Compound: CC(=O)O[C@H]1C(=O)[C@@]2(C)[C@H]([C@H](OC(=O)c3ccccc3)[C@]3(O)C[C@H](OC(=O)[C@H](O)[C@@H](NC(=O)c4ccccc4)c4ccccc4)C(C)=C1C3(C)C)[C@]1(OC(C)=O)CO[C@@H]1C[C@@H]2O [PACLITAXEL]
- Population Apoptotic (%) [1]: 41% and 51%
- Population Fragmented Nuclei (%) [1]: 7% and 4%
- Population Healthy Nuclei (%) [1]: 74% and 79%
- Population Hoechst High Intensity Objects (%) [1]: 16% and 12%
- Population Membrane Permeable-Phenotype (%) [1]: 0%
- Population Mitochondria Different-Phenotype (%) [1]: 79% and 70%
- Population Mitotic Cells (%) [1]: 58% and 48%
- Population Normal (%) [1]: 83% and 87%
- Population Pyknosed Nuclei (%) [1]: 17% and 15%
- Population Tubulin-Different-Phenotype (%) [1]: 11% and 9%
- Population Apoptotic (%) [2]: 56% and 47%
- Population Fragmented Nuclei (%) [2]: 5% and 2%
- Population Healthy Nuclei (%) [2]: 64% and 75%
- Population Hoechst High Intensity Objects (%) [2]: 14%
- Population Mitochondria Different-Phenotype (%) [2]: 84% and 85%
- Population Mitotic Cells (%) [2]: 43% and 52%
- Population Normal (%) [2]: 85%
- Population Pyknosed Nuclei (%) [2]: 29% and 22%
- Population Tubulin-Different-Phenotype (%) [2]: 16% and 17%
- Population Apoptotic (%) [3]: 35% and 34%
- Population Fragmented Nuclei (%) [3]: 10% and 9%
- Population Healthy Nuclei (%) [3]: 70% and 73%
- Population Hoechst High Intensity Objects (%) [3]: 16% and 14%
- Population Membrane Permeable-Phenotype (%) [3]: 0%
- Population Mitochondria Different-Phenotype (%) [3]: 72% and 68%
- Population Mitotic Cells (%) [3]: 64% and 65%
- Population Normal (%) [3]: 83% and 85%
- Population Pyknosed Nuclei (%) [3]: 18% and 16%
- Population Tubulin-Different-Phenotype (%) [3]: 8% and 7%
- Population Apoptotic (%) [4]: 47% and 55%
- Population Fragmented Nuclei (%) [4]: 8% and 7%
- Population Healthy Nuclei (%) [4]: 75%
- Population Hoechst High Intensity Objects (%) [4]: 15%
- Population Mitochondria Different-Phenotype (%) [4]: 82% and 75%
- Population Mitotic Cells (%) [4]: 52% and 44%
- Population Normal (%) [4]: 84%
- Population Pyknosed Nuclei (%) [4]: 17%
- Population Tubulin-Different-Phenotype (%) [4]: 16% and 11%
- Population Apoptotic (%) [5]: 29% and 38%
- Population Fragmented Nuclei (%) [5]: 15% and 10%
- Population Healthy Nuclei (%) [5]: 68% and 75%
- Population Hoechst High Intensity Objects (%) [5]: 11% and 10%
- Population Membrane Permeable-Phenotype (%) [5]: 0%
- Population Mitochondria Different-Phenotype (%) [5]: 64% and 60%
- Population Mitotic Cells (%) [5]: 70% and 62%
- Population Normal (%) [5]: 88% and 89%
- Population Pyknosed Nuclei (%) [5]: 15% and 14%
- Population Tubulin-Different-Phenotype (%) [5]: 2% and 6%
- Population Apoptotic (%) [6]: 69% and 57%
- Population Fragmented Nuclei (%) [6]: 13%
- Population Healthy Nuclei (%) [6]: 70% and 73%
- Population Mitochondria Different-Phenotype (%) [6]: 70% and 68%
- Population Mitotic Cells (%) [6]: 30% and 42%
- Population Pyknosed Nuclei (%) [6]: 19% and 13%
- Population Tubulin-Different-Phenotype (%) [6]: 11%

Compound: C[C@H](NC(=O)c1c(C(F)F)nn(C)c1Oc1cccc(C(F)(F)F)c1)c1ccc(C(=O)O)cc1 [PALUPIPRANT]
- Population Apoptotic (%) [7]: 40%
- Population Fragmented Nuclei (%) [7]: 6%
- Population Healthy Nuclei (%) [7]: 80%
- Population Hoechst High Intensity Objects (%) [7]: 7%
- Population Membrane Permeable-Phenotype (%) [7]: 0%
- Population Mitochondria Different-Phenotype (%) [7]: 44%
- Population Mitotic Cells (%) [7]: 59%
- Population Normal (%) [7]: 92%
- Population Pyknosed Nuclei (%) [7]: 13%
- Population Tubulin-Different-Phenotype (%) [7]: 28%
- Total Cell Count [7]: 407
- Population Apoptotic (%) [8]: 27%
- Population Healthy Nuclei (%) [8]: 83%
- Population Hoechst High Intensity Objects (%) [8]: 5%
- Population Mitochondria Different-Phenotype (%) [8]: 60%
- Population Mitotic Cells (%) [8]: 72%
- Population Normal (%) [8]: 94%
- Population Pyknosed Nuclei (%) [8]: 10%
- Total Cell Count [8]: 475
- Population Apoptotic (%) [1]: 38%
- Population Fragmented Nuclei (%) [1]: 7%
- Population Healthy Nuclei (%) [1]: 76%
- Population Hoechst High Intensity Objects (%) [1]: 7%
- Population Membrane Permeable-Phenotype (%) [1]: 0%
- Population Mitochondria Different-Phenotype (%) [1]: 55%
- Population Mitotic Cells (%) [1]: 61%
- Population Normal (%) [1]: 92%
- Population Pyknosed Nuclei (%) [1]: 16%
- Population Tubulin-Different-Phenotype (%) [1]: 40%
- Total Cell Count [1]: 371
- Population Apoptotic (%) [2]: 60%
- Population Fragmented Nuclei (%) [2]: 5%
- Population Healthy Nuclei (%) [2]: 77%
- Population Hoechst High Intensity Objects (%) [2]: 10%
- Population Mitochondria Different-Phenotype (%) [2]: 68%
- Population Mitotic Cells (%) [2]: 40%
- Population Normal (%) [2]: 89%
- Population Pyknosed Nuclei (%) [2]: 17%
- Population Tubulin-Different-Phenotype (%) [2]: 27%
- Total Cell Count [2]: 293
- Population Apoptotic (%) [9]: 36%
- Population Fragmented Nuclei (%) [9]: 9%
- Population Healthy Nuclei (%) [9]: 80%
- Population Hoechst High Intensity Objects (%) [9]: 5%
- Population Membrane Permeable-Phenotype (%) [9]: 1%
- Population Mitochondria Different-Phenotype (%) [9]: 27%
- Population Mitotic Cells (%) [9]: 63%
- Population Normal (%) [9]: 94%
- Population Pyknosed Nuclei (%) [9]: 10%
- Population Tubulin-Different-Phenotype (%) [9]: 18%
- Total Cell Count [9]: 527
- Population Apoptotic (%) [10]: 46%
- Population Fragmented Nuclei (%) [10]: 7%
- Population Healthy Nuclei (%) [10]: 83%
- Population Hoechst High Intensity Objects (%) [10]: 4%
- Population Membrane Permeable-Phenotype (%) [10]: 0%
- Population Mitochondria Different-Phenotype (%) [10]: 35%
- Population Mitotic Cells (%) [10]: 53%
- Population Normal (%) [10]: 95%
- Population Pyknosed Nuclei (%) [10]: 9%
- Population Tubulin-Different-Phenotype (%) [10]: 19%
- Total Cell Count [10]: 604
- Population Apoptotic (%) [3]: 26%
- Population Fragmented Nuclei (%) [3]: 9%
- Population Healthy Nuclei (%) [3]: 74%
- Population Hoechst High Intensity Objects (%) [3]: 3%
- Population Membrane Permeable-Phenotype (%) [3]: 0%
- Population Mitochondria Different-Phenotype (%) [3]: 46%
- Population Mitotic Cells (%) [3]: 73%
- Population Normal (%) [3]: 96%
- Population Pyknosed Nuclei (%) [3]: 16%
- Population Tubulin-Different-Phenotype (%) [3]: 29%
- Total Cell Count [3]: 465
- Population Apoptotic (%) [4]: 55%
- Population Fragmented Nuclei (%) [4]: 7%
- Population Healthy Nuclei (%) [4]: 79%
- Population Hoechst High Intensity Objects (%) [4]: 7%
- Population Mitochondria Different-Phenotype (%) [4]: 52%
- Population Mitotic Cells (%) [4]: 44%
- Population Normal (%) [4]: 92%
- Population Pyknosed Nuclei (%) [4]: 13%
- Population Tubulin-Different-Phenotype (%) [4]: 19%
- Total Cell Count [4]: 353
- Population Apoptotic (%) [11]: 25%
- Population Fragmented Nuclei (%) [11]: 13%
- Population Healthy Nuclei (%) [11]: 79%
- Population Hoechst High Intensity Objects (%) [11]: 2%
- Population Membrane Permeable-Phenotype (%) [11]: 1%
- Population Mitochondria Different-Phenotype (%) [11]: 17%
- Population Mitotic Cells (%) [11]: 75%
- Population Normal (%) [11]: 97%
- Population Pyknosed Nuclei (%) [11]: 7%
- Population Tubulin-Different-Phenotype (%) [11]: 13%
- Total Cell Count [11]: 916
- Population Apoptotic (%) [12]: 21%
- Population Fragmented Nuclei (%) [12]: 14%
- Population Healthy Nuclei (%) [12]: 78%
- Population Hoechst High Intensity Objects (%) [12]: 4%
- Population Membrane Permeable-Phenotype (%) [12]: 0%
- Population Mitochondria Different-Phenotype (%) [12]: 18%
- Population Mitotic Cells (%) [12]: 78%
- Population Normal (%) [12]: 95%
- Population Pyknosed Nuclei (%) [12]: 6%
- Population Tubulin-Different-Phenotype (%) [12]: 9%
- Total Cell Count [12]: 867
- Population Apoptotic (%) [5]: 29%
- Population Fragmented Nuclei (%) [5]: 18%
- Population Healthy Nuclei (%) [5]: 75%
- Population Hoechst High Intensity Objects (%) [5]: 1%
- Population Membrane Permeable-Phenotype (%) [5]: 1%
- Population Mitochondria Different-Phenotype (%) [5]: 24%
- Population Mitotic Cells (%) [5]: 70%
- Population Normal (%) [5]: 98%
- Population Pyknosed Nuclei (%) [5]: 6%
- Population Tubulin-Different-Phenotype (%) [5]: 16%
- Total Cell Count [5]: 821
- Population Apoptotic (%) [6]: 28%
- Population Fragmented Nuclei (%) [6]: 15%
- Population Healthy Nuclei (%) [6]: 77%
- Population Hoechst High Intensity Objects (%) [6]: 3%
- Population Membrane Permeable-Phenotype (%) [6]: 0%
- Population Mitochondria Different-Phenotype (%) [6]: 28%
- Population Mitotic Cells (%) [6]: 71%
- Population Normal (%) [6]: 96%
- Population Tubulin-Different-Phenotype (%) [6]: 17%
- Total Cell Count [6]: 554

Source: ChEMBL document CHEMBL5058577, “EUbOPEN Chemogenomics Library 2 (Multiplex)” (2022)
